Results on 43 compounds are retold here after ChEMBL document CHEMBL3351394 (J Med Chem, 2014).

Each structure is given as a SMILES string. Activity calls are given as the source filed them. No cut-off for these calls is given here.

The target of the first assay is T1, Bile acid receptor (Homo sapiens) (UniProt Q96RI1).
T1 sequence (whole entry): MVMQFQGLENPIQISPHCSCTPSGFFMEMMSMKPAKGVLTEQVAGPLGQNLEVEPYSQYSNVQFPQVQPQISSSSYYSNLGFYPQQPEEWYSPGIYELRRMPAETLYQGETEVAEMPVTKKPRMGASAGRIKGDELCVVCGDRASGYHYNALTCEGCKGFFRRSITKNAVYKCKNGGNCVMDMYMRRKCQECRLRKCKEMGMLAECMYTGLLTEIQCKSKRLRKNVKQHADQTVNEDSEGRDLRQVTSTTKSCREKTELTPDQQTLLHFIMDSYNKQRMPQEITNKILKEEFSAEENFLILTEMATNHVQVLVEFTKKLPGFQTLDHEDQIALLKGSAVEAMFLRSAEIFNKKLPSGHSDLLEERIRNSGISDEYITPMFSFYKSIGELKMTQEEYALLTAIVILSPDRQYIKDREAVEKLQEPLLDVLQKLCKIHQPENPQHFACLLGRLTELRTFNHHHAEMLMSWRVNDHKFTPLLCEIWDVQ
The assay can be described thus: Agonist activity at human FXR expressed in human HeLa cells assessed as receptor activation at 30 uM by BSEP promoter-driven firefly luciferase reporter gene assay relative to 3 uM GW4064.
Settings: not given
Type of assay: cell-based. In a few lines: (§1)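 HeLa cells were calcium-phosphate transfected with pcDNA3-hFXR, pSG5-hRXR, a BSEP-promoter firefly luciferase (BSEP-pGL3) and pRL-SV40, then kept in 0.5% charcoal-stripped FCS. 24 h post-transfection, compound in 0.1% DMSO was added for 24 h; in antagonist mode it was given in competition with GW4064. Dual-luciferase firefly/renilla RLU gave fold over untreated and activity relative to 3 μM GW4064. Triplicate wells, ≥3 independent runs.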
(In general: A reporter such as luciferase makes a cellular process visible.)
On to `O=C(O)c1cccc(NC(=O)c2ccccc2NC(=O)c2cc(C(F)(F)F)cc(C(F)(F)F)c2)c1`, for which the outcome was inactive.

In the case of `Nc1ccccc1C(=O)Nc1cccc(C(=O)O)c1`, the outcome was inactive.

With `Cc1ccc(C(=O)O)cc1NC(=O)c1ccccc1NC(=O)c1ccc(C(C)(C)C)cc1`, the result was inactive.

`COc1cc(NC(=O)c2ccccc2NC(=O)c2ccc(C(C)(C)C)cc2)cc(OC)c1OC`: the result was inactive.

Regarding `COc1ccc(NC(=O)c2ccc(C(C)(C)C)cc2)c(C(=O)Nc2cccc(C(=O)O)c2)c1`, the outcome was inactive.

Regarding `CC(C)(C)c1ccc(C(=O)Nc2cccc(Cl)c2C(=O)Nc2cccc(C(=O)O)c2)cc1`, the result was inactive.

Consider `CC(C)(C)c1ccc(C(=O)Nc2c(Cl)cccc2C(=O)Nc2cccc(C(=O)O)c2)cc1`, for which the result was inactive.

For `CC(C)(C)c1ccc(C(=O)Nc2cc([N+](=O)[O-])ccc2C(=O)Nc2cccc(C(=O)O)c2)cc1`, the result was inactive.

For the compound `CC(C)(C)c1ccc(C(=O)Nc2ccccc2C(=O)Nc2ccc([N+](=O)[O-])c(C(=O)O)c2)cc1`, the result was inactive.

Consider `O=C(Cc1ccccc1)Nc1ccccc1C(=O)Nc1cccc(C(=O)O)c1`, for which the result was inactive.

A further assay addresses T1, Bile acid receptor (Homo sapiens). The experiment in a line: Agonist activity at FXR in human HepG2 cells assessed as induction of BSEP mrNA expression at 3 uM by quantitative PCR method. Type of assay: cell-based.
Settings: not given
The method in brief:
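HepG2 cells were seeded at 2 × 10⁶ per well. After 24 h they were switched to MEM with 1% charcoal-stripped FCS, and 24 h later dosed with compound (0.1, 0.3, 1, 3, 10 μM; 0.1% DMSO final) for 24 h. Total RNA was reverse transcribed and analysed by qPCR, GAPDH-normalized, ΔΔCt method. Samples were run in duplicate in ≥4 independent experiments.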
As to `CC(C)c1onc(-c2c(Cl)cccc2Cl)c1COc1ccc(/C=C/c2cccc(C(=O)O)c2)c(Cl)c1`, the Activity amounted to 1520%.

The next assay addresses T2, Bile acid receptor (Homo sapiens, UniProt Q96RI1).
T2 sequence (Q96RI1 whole entry): T1 sequence (whole entry)
The experiment in a line: Agonist activity at human FXR expressed in human HeLa cells assessed as receptor activation by BSEP promoter-driven firefly luciferase reporter gene assay. Type of assay: cell-based. The following applies: hela.
As for `CC(C)(C)c1ccc(NC(=O)c2ccccc2NC(=O)c2cccc(C(=O)O)c2)cc1`, the EC50 (usually the concentration needed to bring the measured effect to its halfway point) is given as “Not Active”.

Staying with this assay, now noted: read-out: EC50.
Turning to `CC(=O)c1cccc(NC(=O)c2ccccc2NC(=O)c2ccc(C(C)(C)C)cc2)c1`, the EC50 was 0.48 µM.

With `CC(C)(C)c1ccc(C(=O)Nc2cc(Br)ccc2C(=O)Nc2cccc(C(=O)O)c2)cc1`, the EC50 came out at 0.048 µM.

On to `CC(C)(C)c1ccc(C(=O)Nc2ccccc2C(=O)Nc2cccc(CC(=O)O)c2)cc1`, for which the EC50 was 0.42 µM.

Take `CC(C)(C)c1ccc(C(=O)Nc2ccccc2C(=O)Nc2cccc(CCC(=O)O)c2)cc1`: the EC50 amounted to 0.064 µM.

In the case of `O=C(O)c1cccc(NC(=O)c2ccccc2NC(=O)c2ccc(Br)cc2)c1`, the concentration for a half-maximal effect (EC50) came to 3.7 µM.

As to `Cc1c(NC(=O)c2ccccc2NC(=O)c2ccc(C(C)(C)C)cc2)cccc1C(=O)O`, the concentration giving a half-maximal response (EC50) came out at 0.042 µM.

Consider `CC(C)(C)c1ccc(C(=O)Nc2ccccc2C(=O)Nc2cc(C(=O)O)ccc2Cl)cc1`, for which the 50% effective concentration (EC50) turned out to be 1.1 µM.

As to `Cc1ccc(C(=O)Nc2cccc(C(=O)O)c2)c(NC(=O)c2ccc(C(C)(C)C)cc2)c1`, the EC50 came to 0.061 µM.

Turning to `Cc1ccc(C(=O)Nc2ccc(C)c(C(=O)O)c2)c(NC(=O)c2ccc(C(C)(C)C)cc2)c1`, the concentration giving a half-maximal response (EC50) came to 0.043 µM.

In the case of `CC(C)(C)c1ccc(C(=O)Nc2ccccc2C(=O)Nc2cccc(-c3nnn[nH]3)c2)cc1`, the concentration giving a half-maximal response (EC50) is 2.9 µM.

As to `CC(C)(C)c1ccc(C(=O)Nc2ccccc2C(=O)Nc2cc(C(=O)O)ccc2F)cc1`, the EC50 worked out at 0.48 µM.

Consider `CC(C)(C)c1ccc(C(=O)Nc2ccccc2C(=O)Nc2cccc(C(=O)O)c2)cc1`, for which the concentration giving a half-maximal response (EC50) is 0.28 µM.

Consider `COc1ccc(NC(=O)c2ccccc2NC(=O)c2ccc(C(C)(C)C)cc2)cc1OC`, for which the 50% effective concentration (EC50) is 0.071 µM.

For the compound `COc1ccc(NC(=O)c2ccccc2NC(=O)c2ccc(C(C)(C)C)cc2)cc1C(=O)O`, the concentration for a half-maximal effect (EC50) amounted to 0.047 µM.

With `O=C(O)c1cccc(NC(=O)c2ccccc2NC(=O)c2ccc3c(c2)OCCO3)c1`, the EC50 was 4.9 µM.

Consider `O=C(O)c1cccc(NC(=O)c2ccccc2NC(=O)c2ccc(C(F)(F)F)cc2)c1`, for which the EC50 was 6.9 µM.

Regarding `CC(C)(C)c1ccc(C(=O)Nc2ccccc2C(=O)Nc2ccc(Cl)c(C(=O)O)c2)cc1`, the EC50 was found to be 0.28 µM.

In the case of `CSc1cccc(NC(=O)c2ccccc2NC(=O)c2ccc(C(C)(C)C)cc2)c1`, the half-maximal effective concentration (EC50) stood at 0.2 µM.

In the case of `CC(C)(C)c1ccc(C(=O)Nc2ccccc2C(=O)Nc2cccc(C#N)c2)cc1`, the half-maximal effective concentration (EC50) is 0.23 µM.

Consider `CC(C)(C)c1ccc(C(=O)Nc2ccccc2C(=O)Nc2cccc(C(N)=O)c2)cc1`, for which the concentration for a half-maximal effect (EC50) came out at 0.074 µM.

As for `O=C(/C=C/c1ccccc1)Nc1ccccc1C(=O)Nc1cccc(C(=O)O)c1`, the concentration giving a half-maximal response (EC50) came out at 5.2 µM.

As to `O=C(O)c1cccc(NC(=O)c2ccccc2NC(=O)c2ccc3c(c2)OCO3)c1`, the 50% effective concentration (EC50) turned out to be 10 µM.

Take `Cc1ccc(NC(=O)c2ccccc2NC(=O)c2ccc(C(C)(C)C)cc2)cc1C(=O)O`: the EC50 came to 0.045 µM.

Regarding `Cc1ccc(NC(=O)c2ccc(Cl)cc2NC(=O)c2ccc(C(C)(C)C)cc2)cc1C(=O)O`, the 50% effective concentration (EC50) was 0.11 µM.

For the compound `O=C(O)c1cccc(NC(=O)c2ccccc2NC(=O)c2ccc(C(F)(F)F)c(F)c2)c1`, the EC50 was 5 µM.

Regarding `CC(C)(C)c1ccc(C(=O)Nc2ccccc2C(=O)Nc2ccc(Br)c(C(=O)O)c2)cc1`, the half-maximal effective concentration (EC50) came to 0.15 µM.

As for `COc1ccc(C(=O)Nc2ccc(C)c(C(=O)O)c2)c(NC(=O)c2ccc(C(C)(C)C)cc2)c1`, the EC50 came out at 0.087 µM.

As for `COc1ccc(C(=O)O)cc1NC(=O)c1ccccc1NC(=O)c1ccc(C(C)(C)C)cc1`, the EC50 worked out at 4.7 µM.

Turning to `CC(C)(C)c1ccc(C(=O)Nc2cc(Cl)ccc2C(=O)Nc2cccc(C(=O)O)c2)cc1`, the half-maximal effective concentration (EC50) is 0.047 µM.

Take `COc1cccc(NC(=O)c2ccccc2NC(=O)c2ccc(C(C)(C)C)cc2)c1`: the EC50 is 0.38 µM.

For a further assay, the target named is T1, Bile acid receptor (Homo sapiens). The assay can be described thus: Antagonist activity at human FXR expressed in human HeLa cells assessed as inhibition of receptor activation by BSEP promoter-driven firefly luciferase reporter gene assay relative to untreated control. Format: cell-based. The conditions noted are these: concentration not given here. The method in brief: as §1
Consider `COc1ccc(NC(=O)c2ccc(C(C)(C)C)cc2)c(C(=O)Nc2cccc(C(=O)O)c2)c1`, for which the inhibition (usually the drop in the measured response relative to a control, in per cent) came out at 10%.

Regarding `CC(C)(C)c1ccc(C(=O)Nc2ccc(Cl)cc2C(=O)Nc2cccc(C(=O)O)c2)cc1`, the inhibition is 15%.

A further assay concerns the target T2, Bile acid receptor. The assay can be described thus: Antagonist activity at human FXR expressed in human HeLa cells assessed as inhibition of receptor activation by BSEP promoter-driven firefly luciferase reporter gene assay. Format: cell-based.
Settings: not given
The method in brief: as §1
With `COc1ccc(NC(=O)c2ccc(C(C)(C)C)cc2)c(C(=O)Nc2cccc(C(=O)O)c2)c1`, the IC50 (commonly the concentration that inhibits the measured activity by half) amounted to 15.1 µM.

With `CC(C)(C)c1ccc(C(=O)Nc2ccc(Cl)cc2C(=O)Nc2cccc(C(=O)O)c2)cc1`, the IC50 turned out to be 12.3 µM.
